Data from ChEMBL document CHEMBL1212889, “Novel antifungal agents: triazolopyridines as inhibitors of beta-1,6-glucan synthesis” (Bioorg Med Chem, 2010).
Values after ≈ are worked out from the molar mass of the structure shown.

Assays:
[1] = Solubility of the compound at pH 6.8; type: physicochemical; conditions: buffer
Outline: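 Water solubility measured at pH 6.8.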

[2] = test system: Liver microsomes; assay: Metabolic stability in human liver microsomes; type: ADME, Microsome
Outline: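 Compound at 1 µM final with human liver microsomes (0.5 mg/mL protein) in sodium phosphate buffer pH 7.4, preincubated 20 min at 37 °C. NADPH started the reaction, and MeOH stopped it after 30 min. Samples were centrifuged at 4 °C, and parent loss was measured by LC/MS/MS.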

[3] = Octanol-phosphate buffered saline partition coefficient, log D of the compound at pH 6.8; type: physicochemical
Outline: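 Shake partition between 1-octanol and phosphate-buffered saline at pH 6.8. Layers were separated by centrifugation at 3000 rpm for 10 min, and each layer was assayed by LC/MS on a C18 column with an ammonium acetate (pH 4.5)/acetic acid–acetonitrile gradient. Log D was computed from the partition coefficient.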

[4] = test system: Nakaseomyces glabratus; assay: Antimicrobial activity against Candida glabrata ATCC 48435 using alamar blue stain by microdilution assay; type: functional
Outline: (§1)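 Modified CLSI microdilution in RPMI 1640 with 0.165 M MOPS, plus alamar blue redox indicator. Inoculum was 1 × 10³ to 1 × 10⁴ cells/mL and incubation ran 18–72 h, both set per strain by growth speed, at 30 °C. OD570 was read and MIC-2 taken as the lowest concentration giving 50% absorbance reduction versus the drug-free control.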

[5] = test system: Saccharomyces cerevisiae; assay: Antimicrobial activity against Saccharomyces cerevisiae AY14 using alamar blue stain by microdilution assay; type: functional; outline: as §1
[6] = test system: Candida albicans; assay: Antimicrobial activity against Candida albicans ATCC 24433 using alamar blue stain by microdilution assay; type: functional; outline: as §1
[7] = test system: Candida tropicalis; assay: Antimicrobial activity against Candida tropicalis IAM 4965 using alamar blue stain by microdilution assay; type: functional; outline: as §1
[8] = test system: Pichia kudriavzevii; assay: Antimicrobial activity against Candida krusei ATCC 44507 using alamar blue stain by microdilution assay; type: functional; outline: as §1
[9] = test system: Saccharomyces cerevisiae; assay: Antimicrobial activity against Saccharomyces cerevisiae AY14 by microdilution assay; type: functional
Outline: (§2)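 CLSI broth microdilution, modified to incubate at 30 °C. MIC-0 is the lowest drug concentration giving an optically clear well. Table footnote: the endpoint was the lowest concentration producing a prominent reduction in turbidity. Drug range 0.004 to 128 µg/mL.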

[10] = test system: Candida albicans; assay: Antimicrobial activity against Candida albicans ATCC 24433 by microdilution assay; type: functional; outline: as §2
[11] = test system: Nakaseomyces glabratus; assay: Antimicrobial activity against Candida glabrata IFO 0622 by microdilution assay; type: functional; outline: as §2
[12] = test system: Candida tropicalis; assay: Antimicrobial activity against Candida tropicalis TIMM 0313 by microdilution assay; type: functional; outline: as §2
[13] = test system: Pichia kudriavzevii; assay: Antimicrobial activity against Candida krusei TIMM 0269 by microdilution assay; type: functional; outline: as §2

Compound	solubility [1]	Stability [2]	logD [3]	MIC [4]	MIC [5]	MIC [6]	MIC [7]	MIC [8]	MIC [9]	MIC [10]	MIC [11]	MIC [12]	MIC [13]
Cc1c(-c2ccccc2)c(N2CC[C@H](N(C)C)C2)n2nc(C(C)(C)CO)nc2c1C#N	140 µg/mL (≈ 334 µM)	64%	1.8	0.25 µg/mL (≈ 0.597 µM)	0.125 µg/mL (≈ 0.299 µM)	> 4 µg/mL	0.25 µg/mL (≈ 0.597 µM)	> 4 µg/mL	–	–	–	–	–
Cc1c(-c2ccccc2)c(N2CC[C@H](N(C)C)C2)n2nc(C(C)(C)COCc3ccccc3)nc2c1C#N	< 3 µg/mL	9%	3.8	0.125 µg/mL (≈ 0.246 µM)	0.063 µg/mL (≈ 0.124 µM)	> 4 µg/mL	0.125 µg/mL (≈ 0.246 µM)	> 4 µg/mL	–	–	–	–	–
CCCCc1nc2c(C#N)c(C)c(-c3ccccc3)c(N3CC[C@H](N(C)C)C3)n2n1	33 µg/mL (≈ 82 µM)	5%	3.2	–	–	–	–	–	2 µg/mL (≈ 4.97 µM)	> 128 µg/mL	1 µg/mL (≈ 2.48 µM)	> 64 µg/mL	> 64 µg/mL
Cc1c(-c2ccccc2)c(N2CC[C@H](N(C)C)C2)n2cc(C(C)(C)C)nc2c1C#N	27 µg/mL (≈ 67.2 µM)	16%	3	0.25 µg/mL (≈ 0.623 µM)	0.125 µg/mL (≈ 0.311 µM)	4 µg/mL (≈ 9.96 µM)	4 µg/mL (≈ 9.96 µM)	4 µg/mL (≈ 9.96 µM)	–	–	–	–	–
Cc1c(-c2ccccc2)c(N2CC[C@H](N(C)C)C2)n2c(nc3ccccc32)c1C#N	5.3 µg/mL (≈ 13.4 µM)	29%	3.1	–	–	–	–	–	≤ 0.125 µg/mL	> 128 µg/mL	≤ 0.125 µg/mL	0.5 µg/mL (≈ 1.26 µM)	≤ 0.125 µg/mL
OC(Cn1cncn1)(Cn1cncn1)c1ccc(F)cc1F [FLUCONAZOLE]	> 2000 µg/mL	96%	–	–	–	–	–	–	4 µg/mL (≈ 13.1 µM)	0.25 µg/mL (≈ 0.816 µM)	2 µg/mL (≈ 6.53 µM)	0.25 µg/mL (≈ 0.816 µM)	16 µg/mL (≈ 52.2 µM)
Cc1cn2c(N3CC[C@H](N(C)C)C3)c(-c3ccccc3)c(C)c(C#N)c2n1	356 µg/mL (≈ 990 µM)	71%	1.9	0.5 µg/mL (≈ 1.39 µM)	1 µg/mL (≈ 2.78 µM)	> 4 µg/mL	> 4 µg/mL	> 4 µg/mL	–	–	–	–	–
CCCCc1c(C)c(C#N)c2nc3ccccc3n2c1N1CC[C@H](N(C)C)C1	26 µg/mL (≈ 69.2 µM)	57%	3.2	–	–	–	–	–	0.25 µg/mL (≈ 0.666 µM)	> 128 µg/mL	≤ 0.125 µg/mL	0.5 µg/mL (≈ 1.33 µM)	0.5 µg/mL (≈ 1.33 µM)
CCN(CC)CCNc1c(-c2ccccc2)c(C)c(C#N)c2nc(C(C)(C)C)nn12	2 µg/mL (≈ 4.94 µM)	10%	3.3	–	–	–	–	–	0.5 µg/mL (≈ 1.24 µM)	> 128 µg/mL	0.5 µg/mL (≈ 1.24 µM)	> 128 µg/mL	> 128 µg/mL
Cc1c(-c2ccccc2)c(N2CC[C@H](N(C)C)C2)n2nc(-c3ccccc3)nc2c1C#N	–	–	–	–	–	–	–	–	> 128 µg/mL	> 128 µg/mL	> 128 µg/mL	> 128 µg/mL	> 128 µg/mL
CCCCc1c(C)c(C#N)c2nc(C(C)(C)C)nn2c1N1CC[C@H](N(C)C)C1	146 µg/mL (≈ 382 µM)	11%	3.2	–	–	–	–	–	64 µg/mL (≈ 167 µM)	> 128 µg/mL	32 µg/mL (≈ 83.6 µM)	> 128 µg/mL	> 128 µg/mL
Cc1c(-c2ccccc2)c(N2CC[C@H](N(C)C)C2)n2nc(C3CC3)nc2c1C#N	57 µg/mL (≈ 147 µM)	48%	2.4	0.063 µg/mL (≈ 0.163 µM)	0.032 µg/mL (≈ 0.0828 µM)	> 4 µg/mL	1 µg/mL (≈ 2.59 µM)	> 4 µg/mL	–	–	–	–	–
Cc1nc2c(C#N)c(C)c(-c3ccccc3)c(N3CC[C@H](N(C)C)C3)n2n1	376 µg/mL (≈ 1040 µM)	84%	1.7	–	–	–	–	–	8 µg/mL (≈ 22.2 µM)	> 128 µg/mL	2 µg/mL (≈ 5.55 µM)	> 128 µg/mL	> 128 µg/mL
Cc1c(-c2ccccc2)c(N2CC[C@H](N(C)C)C2)n2nc(C(C)(C)C)nc2c1C#N	16 µg/mL (≈ 39.7 µM)	9%	3.1	0.063 µg/mL (≈ 0.157 µM)	0.063 µg/mL (≈ 0.157 µM)	> 4 µg/mL	0.25 µg/mL (≈ 0.621 µM)	> 4 µg/mL	≤ 0.125 µg/mL	> 128 µg/mL	≤ 0.125 µg/mL	2 µg/mL (≈ 4.97 µM)	16 µg/mL (≈ 39.7 µM)
Cc1c(-c2ccccc2)c(N2CC[C@H](N(C)C)C2)n2nc(C(C)(C)C)cc2c1C#N	< 2 µg/mL	12%	4.8	1 µg/mL (≈ 2.49 µM)	1 µg/mL (≈ 2.49 µM)	4 µg/mL (≈ 9.96 µM)	1 µg/mL (≈ 2.49 µM)	4 µg/mL (≈ 9.96 µM)	–	–	–	–	–
CCc1nc2c(C#N)c(C)c(-c3ccccc3)c(N3CC[C@H](N(C)C)C3)n2n1	228 µg/mL (≈ 609 µM)	54%	2.1	0.125 µg/mL (≈ 0.334 µM)	0.063 µg/mL (≈ 0.168 µM)	> 4 µg/mL	1 µg/mL (≈ 2.67 µM)	> 4 µg/mL	–	–	–	–	–
